PLC-gamma1 inh – PLC-gamma1 (human) inhibition, primary screen | P19174 | inhibition, % at 12.2 µM | 0.84% of 370,000 active | purified PLC-gamma1, fluorogenic substrate, fluorescence; in the data active means inhibition above about 9.5%
ARFGAP1 inhibitor – inhibitors of rat ARFGAP1; Q62848; Arfgap1-stimulated ARF1 GTP hydrolysis, GDP FP detection; inhibition, % at 16.5 µM; 0.26% of 360,000 active;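 active means inhibition above a per-plate limit, mean inhibition of low control wells plus 3 SD, cut at about 25% in these data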;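 further: 0% = DMSO wells with enzyme and 100% = wells lacking Arfgap1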
Target sequence (Q62848 1-136 limits assumed): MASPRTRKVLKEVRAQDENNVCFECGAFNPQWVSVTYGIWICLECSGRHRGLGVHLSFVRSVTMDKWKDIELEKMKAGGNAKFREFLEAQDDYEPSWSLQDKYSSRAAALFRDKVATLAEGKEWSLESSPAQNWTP
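material = rat Arfgap1 catalytic domain, aa 1-136 | also added = human ARF1(Δ1-17)-GTP substrate | compound dosing = one concentration, 16.5 µM, DMSO 1.26% | times = GTP hydrolysis reaction 2 h at 25 °C | measured by = FP, GDP Alexa 633 tracer displaced from anti-GDP antibody, 620/688 nm | evaluation = percent inhibition of Arfgap1-stimulated GTP hydrolysis | replication = single well per compound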
PLC-beta3 inh – PLC-beta3 (human) inhibition, primary screen; Q01970; Purified PLC-beta3, fluorogenic substrate, fluorescence; inhibition, % at 12.2 µM; 0.18% of 370,000 active;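 further: 0% = median of compound wells on plate and 100% = full blocker control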
ASAP1 GAP inh – ASAP1 ArfGAP inhibition. inhibition, % at 16.5 µM. 0.19% of 360,000 active. AID 624377. ASAP1-stimulated ARF1 GTP hydrolysis, GDP FP detection. Q9ULH1; in the data active means inhibition above about 25%;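 further: 0% = vehicle with enzyme and substrate and 100% = no enzyme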
Target sequence (Q9ULH1 325-724 limits assumed): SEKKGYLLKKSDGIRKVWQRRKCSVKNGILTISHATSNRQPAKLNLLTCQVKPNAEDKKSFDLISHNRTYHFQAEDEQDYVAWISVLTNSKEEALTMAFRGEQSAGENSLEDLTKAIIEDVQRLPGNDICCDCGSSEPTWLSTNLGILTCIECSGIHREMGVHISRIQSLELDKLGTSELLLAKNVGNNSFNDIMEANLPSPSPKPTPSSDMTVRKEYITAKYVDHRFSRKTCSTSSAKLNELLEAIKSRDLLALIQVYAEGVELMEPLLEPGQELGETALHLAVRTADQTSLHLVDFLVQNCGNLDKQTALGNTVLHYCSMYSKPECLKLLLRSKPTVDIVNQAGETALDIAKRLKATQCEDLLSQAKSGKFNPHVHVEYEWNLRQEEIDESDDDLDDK
HGIII-sPLA2 inh – Blocks human group III sPLA2 activity; 0.56% of 370,000 active; Q9NZ20; QFRET BODIPY PC-A2 liposome hydrolysis, fluorescence; inhibition, % at 12.2 µM;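 active means inhibition above mean plus 3 SD of compounds lying within the high and low control bounds, cut at about 19% in these data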;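 further: 0% = median of test compound wells and 100% = no enzyme DMSO wells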
PLCgamma1 ctr – PLC-gamma1 inhibition, counter-screen for PLC-beta3 hits; shares compounds with PLC-gamma1 inh; purified PLC-gamma1, fluorogenic substrate, fluorescence; AID 743258; 3.1% of 3,300 active; inhibition, % at 12.3 µM; in the data active means inhibition above about 9.5%
PLCb3 confirm – confirmation of human PLC-beta3 inhibitors; shares compounds with PLC-gamma1 inh; purified PLC-beta3, fluorogenic substrate fluorescence; inhibition, % at 12.3 µM; 1% of 3,300 active; AID 743261
* hit, by the source's call; i = inactive; · = no result given. This is a sample that favours compounds with a hit; in the whole collection about 1.9% have one here. Unless noted, no stated cut-off is given here; in the data, active means inhibition above about 11%; inactive means the rest.

SMILES	PLC-gamma1 inh	ARFGAP1 inhibitor	PLC-beta3 inh	ASAP1 GAP inh	HGIII-sPLA2 inh	PLCgamma1 ctr	PLCb3 confirm
COc1cc2c(c(O)c1OC)C(=O)C(OC)CCC2 (stereo not given)	4	2	12*	4	2	-3	0
COCc1[nH]nc2c1C(c1ccc3c(c1)OCO3)N(Cc1ccccc1)C2=O (stereo not given)	-1	-1	-1	-10	-8	·	·
O=C(O)CC(C(=O)Nc1cccc(C(F)(F)F)c1)C1CCCO1 (stereo not given)	16*	19	3	0	10	-4	-2
CC(C)(C)C(=O)c1c(N)[nH]c(C(=O)c2ccccc2)c1-c1ccc([N+](=O)[O-])cc1	-1	1	1	-13	3	·	·
CCOC(=O)c1c(C)[nH]c(C(=O)CN2C(=O)NC3(CCCC3)C2=O)c1C	13*	6	8	0	1	-2	2
CN1Cc2nnn(Cc3ccccc3)c2-c2ccccc2S1(=O)=O	0	·	2	·	6	·	·
O=C(Nc1c(-c2ccccc2)nc2ncccn12)C1CC1	i	·	i	·	0	·	·
Cc1ccc(S(=O)(=O)N2CCC(=O)N(C(COCc3cccc(C)c3)C(C)C)CC2)cc1 (stereo not given)	11*	-3	2	0	-8	2	2
Cc1ccc(-n2c(Cc3cccs3)nnc2SCc2ccc(C#N)cc2)cc1	-1	·	4	·	3	·	·
CC1Cc2nc(SCC(=O)Nc3ccc(F)cc3F)n(C)c(=O)c2S1 (stereo not given)	13*	0	7	-9	-1	-7	-4
O=C(CN1CCc2ccccc2C1)Nc1ccc(F)cc1F	10*	13	-2	2	10	-6	-3
COc1ccc(OCCCC(=O)OCC(=O)c2ccc3c(c2)NC(=O)CO3)cc1	4	1	0	6	-6	·	·
Cc1ccc2c(c1)[C@H]1[C@H](CO2)[C@H](c2ccccc2)[C@]2(C)C(=O)N(CC3CCCO3)CC(=O)N12 (stereo not given in full)	2	-7	0	-7	3	·	·
CCCC(=O)OC12CCCN(C1)/C(=C/c1cccc(N(C)C)c1)C2 (stereo not given)	-11	·	-18	·	5	·	·
C[C@@H](CO)N(Cc1cn(Cc2ccccc2)nn1)S(=O)(=O)c1ccccc1Br	-2	·	-1	·	6	·	·
COc1ccc(C(c2c(C)[nH]n(-c3ccccc3)c2=O)c2c(C)[nH]n(-c3ccccc3)c2=O)cc1OC	25*	-1	8	-3	4	1	0
CCOC(=O)N1CCN(C(=O)C[C@H]2C[C@@]3(C(=O)OC)C(=C[C@H](C4CCCC4)O[C@@H]3C)N(Cc3cccc4ccccc34)C2=O)CC1	4	·	1	·	-9	·	·
CCc1ccc(OC)c(S(=O)(=O)Nc2ccc(Cc3ccncc3)cc2)c1	14*	1	-4	2	-34	-1	0
Cc1cc(C)nc(SCCn2c(N3CCCCC3)nc3c2c(=O)n(C)c(=O)n3C)n1	9.6*	-8	8	13	3	-3	-1
Cc1ccc(-n2cc(CN3CCC(O)(c4ccccn4)CC3)c(-c3ccc(F)cc3)n2)cc1	9.8*	17	0	4	3	-3	1
O=C(NC1CCCC1)C(c1ccccc1)N(Cc1ccc2c(c1)OCO2)C(=O)Cc1cccs1 (stereo not given)	3	-12	7	1	7	·	·
COC(=O)[C@]12C[C@H](CC(=O)NCCC(C)C)C(=O)N(Cc3cccc4ccccc34)C1=C[C@H](C(C)C)O[C@@H]2C1CC1	0	·	6	·	-3	·	·
Cc1ccc(C(=O)Nc2ccccc2C(=O)N2CCCCCC2)cc1	10*	-7	8	0	-2	-8	-6
CC1(C)CC1C(=O)Nc1ccc([N+](=O)[O-])cc1Br (stereo not given)	4	-1	4	-13	-5	·	·
CC1Cc2ccccc2N1C(=O)CN1CCN(Cc2ccccc2)CC1 (stereo not given)	9.8*	-9	1	0	7	-4	-1
SMILES	PLC-gamma1 inh	ARFGAP1 inhibitor	PLC-beta3 inh	ASAP1 GAP inh	HGIII-sPLA2 inh	PLCgamma1 ctr	PLCb3 confirm
O=C(NC(Cc1ccccc1)C(=O)N1CCCCC1)c1ccccc1 (stereo not given)	13*	4	6	-1	14	-6	-5
O=C(c1ccc(S(=O)(=O)N2CCCC2)cc1)N1CCCCC1	3	10	-6	-8	-1	·	·
O=C(NNC(=O)c1ccccc1)C(=O)N1CCCCC1	2	-4	4	3	1	·	·
O=C(/C=C/c1ccc(O)c(O)c1)c1ccc(S(=O)(=O)N2CCCCCC2)cc1	11*	-2	7	3	8	-1	-2
CCCCc1ccc(NC(=S)N2CCN(C)CC2)cc1	0	-9	-2	12	8	·	·
CS(=O)(=O)N[C@@H]1C[C@@H]2O[C@@H](CO)CC[C@@H]2O[C@@H]1CCc1ccc(-c2ccccc2F)cc1	2	·	-2	·	-19	·	·
CS(=O)(=O)N1CCN(CC2CC3C=CC2C3)CC1 (stereo not given)	10.0*	-10	-1	3	0	-3	-1
O=C(NCCCCCCNC(=O)OCc1ccccc1)OCc1ccccc1	0	1	0	5	5	·	·
CCCCNCCOCCOc1ccc(Cl)cc1Br	1	0	1	13	-3	·	·
CCCCCCOC(=O)C[N+](C)(C)CCOC1CC2CCC1(C)C2(C)C (stereo not given)	-2	10	1	-1	5	·	·
O=C(OCCN1CCN(C2CN(Cc3cn(Cc4ccccc4C(F)(F)F)nn3)S(=O)(=O)C2)CC1)c1cc2ccccc2o1 (stereo not given)	1	·	5	·	1	·	·
CC(C)N1CCCCC(NC(=O)c2ccc(F)cc2)C1=O (stereo not given)	1	·	3	·	1	·	·
O=C(Nc1ccc2c(c1)OCO2)c1cc2n(n1)C(C(F)(F)F)CC(c1ccccc1)N2 (stereo not given)	2	2	1	4	-2	·	·
COC(C(=O)NNS(=O)(=O)c1ccc([N+](=O)[O-])cc1)c1ccccc1 (stereo not given)	12*	6	7	-5	8	-5	-1
CC1Cc2ccccc2N1C(=O)Cn1cc([N+](=O)[O-])cn1 (stereo not given)	4	9	13*	-5	-2	8	2
CCOc1ncccc1C(=O)N=c1sccn1C	12*	-2	-2	2	6	-4	1
O=C(c1cccc(S(=O)(=O)N2CCCCC2)c1)N(CCc1ccccc1)Cc1ccccc1	2	-4	-2	-1	-15	·	·
CC(C)[C@H](NS(=O)(=O)c1ccc(F)cc1F)C(=O)N1CCC[C@H]1C(=O)NCCc1ccccc1Cl	3	-1	-1	6	-7	·	·
CCn1cc(C(=O)O)c(=O)c2cnc(N3CCN(C(=S)NC(=O)c4ccc(Cl)cc4Cl)CC3)nc21	10.0*	4	5	7	7	-16	-7
Cc1ccc(Nc2nc(Nc3ccc(C)cc3)nc(SC3=NCCS3)n2)cc1	16*	-8	2	6	-2	5	3
CCc1ccc(Nc2nnc(SCC(=O)Nc3cccc(S(=O)(=O)NC4=NCCCCC4)c3)s2)cc1	9.7*	17	3	3	-60	-4	-4
CCCCC(=O)Nc1ccc(C(=O)Nc2cccnc2)cc1	10.0*	4	7	24	-2	-4	-2
O=C(CN1CCN(S(=O)(=O)c2ccc(Br)cc2)CC1)Nc1ccc2c(c1)OCO2	10.0*	3	0	-8	-7	-3	-3

Screens (PubChem BioAssay)
